Assay results gathered from unrelated publications.
Lines come from different studies, so protocols differ.
Phosphatidylserine lipase ABHD16A: Phosphatidylserine lipase ABHD16A (Homo sapiens, UniProt O95870)

| Structure (SMILES) | target | test | setting | measurement | value |
| --- | --- | --- | --- | --- | --- |
| N=C(N)NCCC[C@H](N)C(=O)O | Nitric oxide synthase, inducible (Nos2, Mus musculus, UniProt P29477) | cell-free assay | – | Kd | 2.6 µM |
| Oc1ccc(/C=C/c2cc(O)cc(O)c2)cc1 | Troponin C, slow skeletal and cardiac muscles (TNNC1, Human, UniProt P63316) | binding, NMR | – | Kd | 240 µM |
| O=C(O)C1=CC(O)CC1 (centres unmarked) | Calcium/calmodulin-dependent protein kinase type II subunit alpha (Rattus norvegicus, UniProt P11275) | cell-free assay, radioligand | pH 6 | Ki | 1.58 µM |
| CC(C)CCC[C@@H](C)[C@H]1CC[C@H]2[C@@H]3C[C@@H](n4cncc4CCN)[C@@]4(O)C[C@@H](O)CC[C@]4(C)[C@H]3CC[C@]12C | Bifunctional epoxide hydrolase 2 (EPHX2, Homo sapiens, UniProt P34913) | enzyme activity, inhibitor | – | IC50 | > 100 µM |
| CC(=O)SCCNC(=O)CCNC(=O)[C@H](O)C(C)(C)COP(=O)(O)OP(=O)(O)OC[C@H]1O[C@@H](n2cnc3c(N)ncnc32)[C@H](O)[C@@H]1OP(=O)(O)O | CAB1 (Saccharomyces cerevisiae, UniProt Q04430) | enzyme activity, inhibitor | – | IC50 | > 100 µM |
| NC(=O)CCCC/C=C1\C(=O)OC1CCCCCCCCCc1ccccc1 (centres unmarked) | Phosphatidylserine lipase ABHD16A | enzyme activity, inhibitor | – | IC50 | 0.2 to 0.5 µM |
| CC(C)C[C@H](NC(=O)[C@H](Cc1ccccc1)NC(=O)[C@H](Cc1ccc(O)cc1)NC(=O)CNC(=O)[C@H](CCCCN)NC(=O)[C@H](CO)NC(=O)[C@H](CCC(N)=O)NC(=O)CNC(=O)[C@@H](NC(=O)[C@H](CO)NC(=O)[C@@H]1CCCN1C(=O)[C@H](CO)NC(=O)[C@H](CCC(N)=O)NC(=O)[C@H](Cc1ccc(O)cc1)NC(=O)[C@H](CCC(=O)O)NC(=O)[C@H](C)NC(=O)[C@H](CCCCN)NC(=O)[C@@H](N)Cc1ccccc1)C(C)C)C(=O)N[C@@H](Cc1ccccc1)C(=O)N[C@@H](CCCNC(=N)N)C(=O)N1CCC[C@H]1C(=O)N[C@@H](CCCNC(=N)N)C(=O)N[C@@H](CC(N)=O)C(N)=O | Neuromedin-U receptor 1 (NMUR1, Homo sapiens, UniProt Q9HB89) | inositol phosphate, agonist | – | EC50 | 0.000447 µM |
| Cn1cc(-c2cc(F)cc(N3CCn4c(cc5c4CCCC5)C3=O)c2CO)cc(Nc2ccc(N3CCN(C4COC4)CC3)cn2)c1=O | Tyrosine-protein kinase Lck (LCK, Homo sapiens, UniProt P06239) | enzyme activity, inhibitor, FRET | – | Ki | 1.07 µM |
| CC(C)[C@@H]1NC(=O)[C@@H]2CCCN2C(=O)[C@H](Cc2ccccc2)NC(=O)CSC[C@@H](C(=O)N[C@@H](Cc2ccc(O)cc2)C(N)=O)NC(=O)[C@H](Cc2c[nH]c3ccccc23)NC(=O)[C@H](CCCCN)NC(=O)[C@H](Cc2ccccc2)N(C)C(=O)[C@H](Cc2ccccc2)NC1=O | Stimulator of interferon genes protein (STING1, Homo sapiens, UniProt Q86WV6, H232R) | binding, SPR | – | Kd | 0.25 µM |
| CCCS(=O)(=O)Nc1ccc(F)c(C(=O)c2c[nH]c3ncc(Br)cc23)c1F | Dual specificity mitogen-activated protein kinase kinase 4 (MAP2K4, Homo sapiens, UniProt P45985) | enzyme activity, inhibitor, ADP detection | – | IC50 | 1.4 µM |
| CCCCCCCCCCCCCC1OC(=O)/C1=C\CCCCC(N)=O (centres unmarked) | Phosphatidylserine lipase ABHD16A | cell-free assay, inhibitor | – | IC50 | 0.2 to 0.5 µM |
